Converted amounts (≈) assume the structure as drawn.
Assays:
Staphylococcus aureus = assay: Antibacterial activity against Staphylococcus aureus ATCC 25923 after 18 to 24 hrs by CLSI two fold serial dilution method; format: functional
Bacillus subtilis = assay: Antibacterial activity against Bacillus subtilis ATCC 21216 after 18 to 24 hrs by CLSI two fold serial dilution method; format: functional
Micrococcus luteus = assay: Antibacterial activity against Micrococcus luteus ATCC 4698 after 18 to 24 hrs by CLSI two fold serial dilution method; format: functional
Escherichia coli = assay: Antibacterial activity against Escherichia coli DH52 after 18 to 24 hrs by CLSI two fold serial dilution method; format: functional
Pseudomonas aeruginosa = assay: Antibacterial activity against Pseudomonas aeruginosa ATCC 27853 after 18 to 24 hrs by CLSI two fold serial dilution method; format: functional
Candida albicans = assay: Antifungal activity against Candida albicans ATCC 76615 by CLSI two fold serial dilution method; format: functional
Cyberlindnera jadinii = assay: Antifungal activity against Candida utilis ATCC 9950 by CLSI two fold serial dilution method; format: functional; details: Williopsis jadinii
Pichia norvegensis = assay: Antifungal activity against Candida mycoderma ATCC 96918 by CLSI two fold serial dilution method; format: functional
Aspergillus flavus = assay: Antifungal activity against Aspergillus flavus ATCC 204304 by CLSI two fold serial dilution method; format: functional
Saccharomyces cerevisiae = assay: Antifungal activity against Saccharomyces cerevisiae ATCC 9763 by CLSI two fold serial dilution method; format: functional
Candida parapsilosis = assay: Antifungal activity against Candida parapsilosis ATCC 22019 by CLSI two fold serial dilution method; format: functional; details: Lodderomyces parapsilosis
[1] = Aqueous solubility of the compound in phosphate buffer at pH 7.4 after 3 hrs by UV detection assay; format: physicochemical
Summary of the method: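 Water solubility measured at physiological pH, with berberine as the control.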

Structure (SMILES)	MIC (Staphylococcus aureus) [µM]	MIC (Bacillus subtilis) [µM]	MIC (Micrococcus luteus) [µM]	MIC (Escherichia coli) [µM]	MIC (Pseudomonas aeruginosa) [µM]	MIC (Candida albicans) [µM]	MIC (Cyberlindnera jadinii) [µM]	MIC (Pichia norvegensis) [µM]	MIC (Aspergillus flavus) [µM]	MIC (Saccharomyces cerevisiae) [µM]	MIC (Candida parapsilosis) [µM]	solubility at 3 h [1] [µg/mL]
COc1cc(/C=N/Nc2nccs2)c2c(c1OCc1ccccc1Cl)CN1CCc3cc4c(cc3C1C2)OCO4 (stereo not drawn)	110 (≈ 63.3 µg/mL)	220 (≈ 127 µg/mL)	890 (≈ 512 µg/mL)	450 (≈ 259 µg/mL)	450 (≈ 259 µg/mL)	450 (≈ 259 µg/mL)	450 (≈ 259 µg/mL)	110 (≈ 63.3 µg/mL)	890 (≈ 512 µg/mL)	890 (≈ 512 µg/mL)	110 (≈ 63.3 µg/mL)	374 to 3190 (≈ 0.65 to 5.55 mM)
COc1cc(/C=N/Nc2nccs2)c2c(c1OCc1ccc(Cl)c(Cl)c1)CN1CCc3cc4c(cc3C1C2)OCO4 (stereo not drawn)	110 (≈ 67 µg/mL)	210 (≈ 128 µg/mL)	420 (≈ 256 µg/mL)	110 (≈ 67 µg/mL)	110 (≈ 67 µg/mL)	420 (≈ 256 µg/mL)	420 (≈ 256 µg/mL)	210 (≈ 128 µg/mL)	420 (≈ 256 µg/mL)	840 (≈ 512 µg/mL)	110 (≈ 67 µg/mL)	374 to 3190 (≈ 0.614 to 5.23 mM)
COc1cc(/C=N/Nc2nccs2)c2c(c1OCc1ccc(Cl)cc1)CN1CCc3cc4c(cc3C1C2)OCO4 (stereo not drawn)	450 (≈ 259 µg/mL)	450 (≈ 259 µg/mL)	220 (≈ 127 µg/mL)	110 (≈ 63.3 µg/mL)	220 (≈ 127 µg/mL)	450 (≈ 259 µg/mL)	220 (≈ 127 µg/mL)	450 (≈ 259 µg/mL)	890 (≈ 512 µg/mL)	890 (≈ 512 µg/mL)	60 (≈ 34.5 µg/mL)	374 to 3190 (≈ 0.65 to 5.55 mM)
COc1cc(/C=N/Nc2nccs2)c2c(c1OCc1ccc([N+](=O)[O-])cc1)CN1CCc3cc4c(cc3C1C2)OCO4 (stereo not drawn)	110 (≈ 64.4 µg/mL)	110 (≈ 64.4 µg/mL)	220 (≈ 129 µg/mL)	440 (≈ 258 µg/mL)	50 (≈ 29.3 µg/mL)	220 (≈ 129 µg/mL)	440 (≈ 258 µg/mL)	220 (≈ 129 µg/mL)	870 (≈ 510 µg/mL)	440 (≈ 258 µg/mL)	7 (≈ 4.1 µg/mL)	374 to 3190 (≈ 0.639 to 5.45 mM)
COc1cc(/C=N/Nc2nccs2)c2c(c1OCc1cccc(Cl)c1)CN1CCc3cc4c(cc3C1C2)OCO4 (stereo not drawn)	220 (≈ 127 µg/mL)	110 (≈ 63.3 µg/mL)	220 (≈ 127 µg/mL)	890 (≈ 512 µg/mL)	220 (≈ 127 µg/mL)	450 (≈ 259 µg/mL)	450 (≈ 259 µg/mL)	220 (≈ 127 µg/mL)	450 (≈ 259 µg/mL)	890 (≈ 512 µg/mL)	60 (≈ 34.5 µg/mL)	374 to 3190 (≈ 0.65 to 5.55 mM)

The next lines start with the values.

MIC (Staphylococcus aureus) [µM]	MIC (Bacillus subtilis) [µM]	MIC (Micrococcus luteus) [µM]	MIC (Escherichia coli) [µM]	MIC (Pseudomonas aeruginosa) [µM]	MIC (Candida albicans) [µM]	MIC (Cyberlindnera jadinii) [µM]	MIC (Pichia norvegensis) [µM]	MIC (Aspergillus flavus) [µM]	MIC (Saccharomyces cerevisiae) [µM]	MIC (Candida parapsilosis) [µM]	solubility at 3 h [1] [µg/mL]	Structure (SMILES)
110 (≈ 65 µg/mL)	220 (≈ 130 µg/mL)	220 (≈ 130 µg/mL)	220 (≈ 130 µg/mL)	220 (≈ 130 µg/mL)	220 (≈ 130 µg/mL)	220 (≈ 130 µg/mL)	430 (≈ 254 µg/mL)	430 (≈ 254 µg/mL)	430 (≈ 254 µg/mL)	220 (≈ 130 µg/mL)	61 (≈ 0.103 mM)	CCCCCCCCCCOc1c(OC)cc(/C=N/Nc2nccs2)c2c1CN1CCc3cc4c(cc3C1C2)OCO4 (stereo not drawn)
130 (≈ 64.3 µg/mL)	260 (≈ 129 µg/mL)	260 (≈ 129 µg/mL)	130 (≈ 64.3 µg/mL)	130 (≈ 64.3 µg/mL)	260 (≈ 129 µg/mL)	520 (≈ 257 µg/mL)	520 (≈ 257 µg/mL)	1040 (≈ 514 µg/mL)	520 (≈ 257 µg/mL)	30 (≈ 14.8 µg/mL)	7020 to 10200 (≈ 14.2 to 20.6 mM)	COc1cc(/C=N/Nc2nccs2)c2c(c1OCCO)CN1CCc3cc4c(cc3C1C2)OCO4 (stereo not drawn)
130 (≈ 63.6 µg/mL)	260 (≈ 127 µg/mL)	260 (≈ 127 µg/mL)	260 (≈ 127 µg/mL)	260 (≈ 127 µg/mL)	70 (≈ 34.3 µg/mL)	520 (≈ 255 µg/mL)	130 (≈ 63.6 µg/mL)	1050 (≈ 514 µg/mL)	1050 (≈ 514 µg/mL)	20 (≈ 9.79 µg/mL)	7020 to 10200 (≈ 14.3 to 20.8 mM)	COc1cc(/C=N/Nc2nccs2)c2c(c1OCC#N)CN1CCc3cc4c(cc3C1C2)OCO4 (stereo not drawn)
240 (≈ 130 µg/mL)	470 (≈ 254 µg/mL)	240 (≈ 130 µg/mL)	950 (≈ 514 µg/mL)	240 (≈ 130 µg/mL)	470 (≈ 254 µg/mL)	470 (≈ 254 µg/mL)	60 (≈ 32.4 µg/mL)	950 (≈ 514 µg/mL)	950 (≈ 514 µg/mL)	60 (≈ 32.4 µg/mL)	374 to 3190 (≈ 0.692 to 5.9 mM)	COc1cc(/C=N/Nc2nccs2)c2c(c1OCc1ccccc1)CN1CCc3cc4c(cc3C1C2)OCO4 (stereo not drawn)
